Measurements as given in ChEMBL document CHEMBL1122201, “Carboxyimamidate, a low-molecular-weight polyelectrolyte with antitumor properties and low toxicity” (1982).
Values joined by “and” are separate entries in the source; they are usually repeats but may differ in a detail not shown here. Identical values can stand only once.

Legend:
Mus musculus [1] = organism: Mus musculus; assay: Increase in mean life span was measured against M5076 ovarian tumor cells; type: functional
Outline: (§1)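 Tumor brei, 10%, 0.5 mL, implanted sc in groups of 10 mice: CD2F1 for Nettesheim and Madison, B6D2F1 for M5076. M5076 also implanted ip with the same inoculum; Madison im at 0.2 mL. Drug given ip in saline, 0.5 mL/mouse, at or below the maximally tolerated dose. ILS excludes long-term survivors. Animals held 60 days; t test.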

Mus musculus [2] = assay: Ratio of mean tumor volume of treated groups to that of the mean of total untreated controls in the subcutaneous Lewis Lung Carcinoma model at a dose of 100-125 (mg/kg)/day; type: functional
Outline: (§2)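 Mice bearing sc Lewis lung carcinoma (groups of 10) received the saline-dissolved agent daily on days 1-5, 1-8 or 1-10, ip or sc. Perpendicular tumor diameters were measured with vernier calipers on day 14, and volume was taken as 0.5 × length × width². T/C is treated mean volume over the mean of all untreated controls (3-4 groups of 10), pooled across experiments as mean ± SE.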

Mus musculus [3] = assay: Proportion of survivors was determined on the 60th day at a dose of 158-251 mg/kg/day; type: functional
Outline: (§3)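 Lewis lung carcinoma model in mice, groups of 10. Dosing daily on days 1-5, 1-8 or 1-10, ip or subcutaneous. Dose ranges pooled from nine independent experiments run at different levels. ILS is the percent increase in mean life span, excluding cures, over the mean of 3 or 4 untreated control groups of 10. Survivors scored at day 60.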

Mus musculus [4] = assay: Percent increase of mean life span of treated groups relative to the mean of the untreated control groups in the subcutaneous Lewis Lung Carcinoma model at a dose of 158-251 (mg/kg)/day; type: functional; outline: as §3
Mus musculus [5] = organism: Mus musculus; assay: Tumor weight inhibition against colon carcinoma 38
Mus musculus [6] = assay: Ratio of mean tumor volume of treated groups to that of the mean of total untreated controls in the subcutaneous Lewis Lung Carcinoma model at a dose of 500-600 (mg/kg)/day; type: functional; outline: as §2
Mus musculus [7] = organism: Mus musculus; assay: Tumor weight inhibition against EMT6 mammary carcinoma cells
Mus musculus [8] = organism: Mus musculus; assay: Tumor weight inhibition against P815 mastocytoma cells
Mus musculus [9] = assay: Ratio of mean tumor volume of treated groups to that of the mean of total untreated controls in the subcutaneous Lewis Lung Carcinoma model at a dose of 900-1000 mg/kg/day; type: functional; outline: as §2
Mus musculus [10] = assay: Average proportion of total treated mice without palpable tumors was determined in the subcutaneous Lewis Lung Carcinoma model at a dose of 1200-1500 (mg/kg)/day; type: functional
Outline: (§4)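 Sc-implanted Lewis lung carcinoma in mice, groups of 10. Agent dissolved in sterile saline and given daily on days 1-5, 1-8 or 1-10, ip or sc (0.5 mL/mouse). Each experiment had 3 or 4 untreated control groups of 10. The read-out was the average proportion of treated mice without palpable tumor on day 14, pooled over independent experiments as mean ± SE.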

Mus musculus [11] = assay: Proportion of survivors was determined on the 60th day at a dose of 2400-2512 (mg/kg)/day; type: functional; outline: as §3
Mus musculus [12] = assay: Proportion of survivors was determined on the 60th day at a dose of 1200-1500 (mg/kg)/day; type: functional; outline: as §3
Mus musculus [13] = organism: Mus musculus; assay: Increase in mean life span was measured against Nettesheim lung carcinoma cells; type: functional; outline: as §1
Mus musculus [14] = assay: Ratio of mean tumor volume of treated groups to that of the mean of total untreated controls in the subcutaneous Lewis Lung Carcinoma model at a dose of 300-400 (mg/kg)/day; type: functional; outline: as §2
Mus musculus [15] = organism: Mus musculus; assay: Increase in mean life span was measured against Madison 109 lung carcinoma cells; type: functional, M109; outline: as §1
Mus musculus [16] = organism: Mus musculus; assay: Increase in mean life span was measured against ADJ-PC6 plasmacytoma cells; type: functional
Outline: (§5)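 10^6 Trypan blue-excluding cells implanted ip (P815 sc) in groups of 10 mice: B6D2F1 for L5178Y and P815, BALB/c for ADJ-PC6, C3H for Gardner. Drug given ip in sterile saline, 0.5 mL/mouse, at or below the maximally tolerated dose for the schedule. ILS excludes long-term tumor-free survivors. Animals held 60 days; Student's t test against untreated controls.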

Mus musculus [17] = organism: Mus musculus; assay: Increase in mean life span was measured against colon carcinoma; type: functional
Rattus norvegicus = organism: Rattus norvegicus; assay: Increase in mean life span was measured against Walker carcinosarcoma cells
Mus musculus [18] = organism: Mus musculus; assay: Tumor weight inhibition against colon carcinoma 26
Mus musculus [19] = organism: Mus musculus; assay: Increase in mean life span was measured against colon carcinoma 26 cells; type: functional, Colon 26
Outline: (§6)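 Colon carcinoma 26: 0.5 mL of 1% brei implanted sc or ip in groups of 10 CD2F1 mice. Drug given ip in sterile saline, 0.5 mL/mouse, at or below the maximally tolerated dose for the schedule. Mean life span excludes long-term tumor-free survivors. Animals held 60 days; Student's t test against untreated controls.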

Mus musculus [20] = organism: Mus musculus; assay: Tumor weight inhibition against M5076 ovarian tumor
Mus musculus [21] = assay: Proportion of survivors was determined on the 60th day at a dose of 100-125 mg/kg/day; type: functional; outline: as §3
Mus musculus [22] = organism: Mus musculus; assay: Tumor weight inhibition against Nettesheim lung carcinoma cells
Mus musculus [23] = assay: Percent increase of mean life span of treated groups relative to the mean of the untreated control groups in the subcutaneous Lewis Lung Carcinoma model at a dose of 900-1000 (mg/kg)/day; type: functional; outline: as §3
Mus musculus [24] = organism: Mus musculus; assay: Increase in mean life span was measured against B16 melanoma cells; type: functional
Mus musculus [25] = assay: Proportion of survivors was determined on the 60th day at a dose of 500-600 mg/kg/day; type: functional; outline: as §3
Mus musculus [26] = organism: Mus musculus; assay: Increase in mean life span was measured against Gardner lymphosarcoma cells; type: functional; outline: as §5
Mus musculus [27] = assay: Proportion of survivors was determined on the 60th day at a dose of 300-400 (mg/kg)/day; type: functional; outline: as §3
Mus musculus [28] = assay: Average proportion of total treated mice without palpable tumors was determined in the subcutaneous Lewis Lung Carcinoma model at a dose of 158-251 (mg/kg)/day; type: functional; outline: as §4
Mus musculus [29] = assay: Percent increase of mean life span of treated groups relative to the mean of the untreated control groups in the subcutaneous Lewis Lung Carcinoma model at a dose of 2400-2512 (mg/kg)/day; type: functional; outline: as §3
Mus musculus [30] = assay: Ratio of mean tumor volume of treated groups to that of the mean of total untreated controls in the subcutaneous Lewis Lung Carcinoma model at a dose of 1200-1500 mg/kg/day; type: functional; outline: as §2
Mus musculus [31] = organism: Mus musculus; assay: Tumor weight inhibition against B16 melanoma cells
Mus musculus [32] = organism: Mus musculus; assay: Tumor weight inhibition against Madison 109 lung carcinoma cells
Mus musculus [33] = assay: Percent increase of mean life span of treated groups relative to the mean of the untreated control groups in the subcutaneous Lewis Lung Carcinoma model at a dose of 100-125 mg/kg/day; type: functional; outline: as §3
Mus musculus [34] = assay: Average proportion of total treated mice without palpable tumors was determined in the subcutaneous Lewis Lung Carcinoma model at a dose of 62-75 (mg/kg)/day; type: functional; outline: as §4
Mus musculus [35] = assay: Average proportion of total treated mice without palpable tumors was determined in the subcutaneous Lewis Lung Carcinoma model at a dose of 100-125 (mg/kg)/day; type: functional; outline: as §4
Mus musculus [36] = assay: Average proportion of total treated mice without palpable tumors was determined in the subcutaneous Lewis Lung Carcinoma model at a dose of 900-1000 (mg/kg)/day; type: functional; outline: as §4
Mus musculus [37] = assay: Proportion of survivors was determined on the 60th day at a dose of 900-1000 mg/kg/day; type: functional; outline: as §3
Mus musculus [38] = organism: Mus musculus; assay: Increase in mean life span was measured against colon carcinoma 26; type: functional; outline: as §6
Mus musculus [39] = organism: Mus musculus; assay: Increase in mean life span was measured against M5076 ovarian tumor; type: functional; outline: as §1
Mus musculus [40] = assay: Percent increase of mean life span of treated groups relative to the mean of the untreated control groups in the subcutaneous Lewis Lung Carcinoma model at a dose of 500-600 (mg/kg)/day; type: functional; outline: as §3
Mus musculus [41] = organism: Mus musculus; assay: Increase in mean life span was measured against B16 melanoma cells carcinoma 26; type: functional
Mus musculus [42] = assay: Ratio of mean tumor volume of treated groups to that of the mean of total untreated controls in the subcutaneous Lewis Lung Carcinoma model at a dose of 2400-2512 (mg/kg)/day; type: functional; outline: as §2
[43] = test system: Walker carcinosarcoma 256 (Rattus norvegicus); assay: Tumor weight inhibition Walker carcinosarcoma cells against
Mus musculus [44] = assay: Ratio of mean tumor volume of treated groups to that of the mean of total untreated controls in the subcutaneous Lewis Lung Carcinoma model at a dose of 158-251 (mg/kg)/day; type: functional; outline: as §2
Mus musculus [45] = assay: Proportion of survivors was determined on the 60th day at a dose of 62-75 mg/kg/day; type: functional; outline: as §3
Mus musculus [46] = assay: Percent increase of mean life span of treated groups relative to the mean of the untreated control groups in the subcutaneous Lewis Lung Carcinoma model at a dose of 300-400 (mg/kg)/day; type: functional; outline: as §3
Mus musculus [47] = assay: Average proportion of total treated mice without palpable tumors was determined in the subcutaneous Lewis Lung Carcinoma model at a dose of 500-600 (mg/kg)/day; type: functional; outline: as §4
Mus musculus [48] = assay: Ratio of mean tumor volume of treated groups to that of the mean of total untreated controls in the subcutaneous Lewis Lung Carcinoma model at a dose of 62-75 mg/kg/day; type: functional; outline: as §2
Mus musculus [49] = assay: Average proportion of total treated mice without palpable tumors was determined in the subcutaneous Lewis Lung Carcinoma model at a dose of 300-400 (mg/kg)/day; type: functional; outline: as §4
Mus musculus [50] = assay: Average proportion of total treated mice without palpable tumors was determined in the subcutaneous Lewis Lung Carcinoma model at a dose of 2400-2512 (mg/kg)/day; type: functional; outline: as §4
Mus musculus [51] = assay: Percent increase of mean life span of treated groups relative to the mean of the untreated control groups in the subcutaneous Lewis Lung Carcinoma model at a dose of 62-75 (mg/kg)/day; type: functional; outline: as §3
Mus musculus [52] = organism: Mus musculus; assay: Increase in mean life span was measured against EMT6 mammary carcinoma cells; type: functional
Outline: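 EMT6 given as sc trochar implants in C3H mice, groups of 10. Drug given ip in sterile saline, 0.5 mL/mouse, at or below the maximally tolerated dose for the schedule. Mean life span excludes long-term tumor-free survivors. Animals held 60 days after implantation; Student's t test against untreated controls.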

Mus musculus [53] = assay: Percent increase of mean life span of treated groups relative to the mean of the untreated control groups in the subcutaneous Lewis Lung Carcinoma model at a dose of 1200-1500 (mg/kg)/day; type: functional; outline: as §3
Mus musculus [54] = organism: Mus musculus; assay: Increase in mean life span was measured against L5178 Y leukemia cells; type: functional; outline: as §5

CC(c1ccccc1)C1C(=O)NC(=O)C1CCC(C(N)=O)C(CCC(CC(=O)O)C(N)=O)C(=O)O.N.N (stereo not given)
ILS (Mus musculus [1]): 40% | T/C (Mus musculus [2]): 0.62 | Proportion of survivors (Mus musculus [3]): 0.04 | ILS (Mus musculus [4]): 15% | TWI (Mus musculus [5]): 44 | T/C (Mus musculus [6]): 0.32 | TWI (Mus musculus [7]): 14 | TWI (Mus musculus [8]): 60 and 53 | T/C (Mus musculus [9]): 0.17 | Average proportion (Mus musculus [10]): 0.48 | Proportion of survivors (Mus musculus [11]): 0.13 | Proportion of survivors (Mus musculus [12]): 0.21 | ILS (Mus musculus [13]): 6% | T/C (Mus musculus [14]): 0.4 | ILS (Mus musculus [15]): 27% and 23% and 20% | ILS (Mus musculus [16]): 24% | ILS (Mus musculus [17]): 14% | ILS (Rattus norvegicus): 3% | TWI (Mus musculus [18]): 70 | ILS (Mus musculus [19]): 48% and 31% and 75% | TWI (Mus musculus [20]): 89 | Proportion of survivors (Mus musculus [21]): 0.04 | TWI (Mus musculus [22]): 39 | ILS (Mus musculus [23]): 19% | ILS (Mus musculus [24]): 21% and 11% | Proportion of survivors (Mus musculus [25]): 0.12 | ILS (Mus musculus [26]): 4% | Proportion of survivors (Mus musculus [27]): 0.09 | Average proportion (Mus musculus [28]): 0.14 | ILS (Mus musculus [29]): -28% | T/C (Mus musculus [30]): 0.16 | TWI (Mus musculus [31]): 74 | TWI (Mus musculus [32]): 67 and 78 and 50 | ILS (Mus musculus [33]): 12% | Average proportion (Mus musculus [34]): 0.08 | Average proportion (Mus musculus [35]): 0.1 | Average proportion (Mus musculus [36]): 0.47 | Proportion of survivors (Mus musculus [37]): 0.21 | ILS (Mus musculus [38]): 22% | ILS (Mus musculus [39]): 20% | ILS (Mus musculus [40]): 15% | ILS (Mus musculus [41]): 7% | T/C (Mus musculus [42]): 0.1 | TWI [43]: 21 | T/C (Mus musculus [44]): 0.58 | Proportion of survivors (Mus musculus [45]): 0.03 | ILS (Mus musculus [46]): 17% | Average proportion (Mus musculus [47]): 0.29 | T/C (Mus musculus [48]): 0.59 | Average proportion (Mus musculus [49]): 0.27 | Average proportion (Mus musculus [50]): 0.6 | ILS (Mus musculus [51]): 12% | ILS (Mus musculus [52]): 13% | ILS (Mus musculus [53]): 24% | ILS (Mus musculus [54]): 5%
